One data set deals with Beta-secretase 1 (Homo sapiens, UniProt P56817). The data set is described as follows: Inhibition of BACE1 (unknown origin) assessed as cleavage of amyloid precursor protein by beta-galactosidase enzyme complementation assay.
Data set [1] has as its target T1, Nuclear receptor subfamily 1 group I member 2 (Homo sapiens, UniProt O75469).
T1 sequence (O75469 whole entry): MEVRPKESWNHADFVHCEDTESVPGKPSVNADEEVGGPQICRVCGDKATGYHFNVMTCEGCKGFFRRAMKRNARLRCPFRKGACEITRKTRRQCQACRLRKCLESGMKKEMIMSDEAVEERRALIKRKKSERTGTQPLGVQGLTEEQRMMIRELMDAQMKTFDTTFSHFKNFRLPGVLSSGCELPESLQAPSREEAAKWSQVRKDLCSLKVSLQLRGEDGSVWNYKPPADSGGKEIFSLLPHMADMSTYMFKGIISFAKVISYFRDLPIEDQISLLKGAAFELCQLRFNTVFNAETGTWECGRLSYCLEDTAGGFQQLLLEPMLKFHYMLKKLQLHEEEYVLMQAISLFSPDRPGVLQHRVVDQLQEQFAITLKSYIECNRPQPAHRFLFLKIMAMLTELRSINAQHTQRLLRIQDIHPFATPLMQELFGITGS
In words: Activation of human PXR expressed in human DPX2 cells assessed as induction of CYP3A4 gene expression at 10 uM measured after 24 hrs by luciferase reporter gene assay relative to rifampicin. It counts as cell-based. Conditions: dpx2, 24 h. Put shortly:
(§1)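 PXR reporter run in stable DPX2 cells expressing human PXR with a luciferase reporter linked to two human CYP3A4 promoters. Compound (six concentrations, duplicate wells) was added 24 h after seeding, with a further 24 h incubation. Viability was read first, then luciferase in the same wells. Rifampicin was the reference at seven concentrations; activation is given as % of rifampicin response, with rifampicin at 10 μM.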

Data set [2] deals with T1, Nuclear receptor subfamily 1 group I member 2. The data set is described as follows: Activation of human PXR expressed in human DPX2 cells assessed as induction of CYP3A4 gene expression at 0.4 uM measured after 24 hrs by luciferase reporter gene assay relative to rifampicin. The note with it: dpx2, 24 h. It counts as cell-based. Put shortly: as §1
Data set [3] has the same target. The data set is described as follows: Activation of human PXR expressed in human DPX2 cells assessed as induction of CYP3A4 gene expression at 40 uM measured after 24 hrs by luciferase reporter gene assay relative to rifampicin. Conditions: dpx2, 24 h. It counts as cell-based. Put shortly: as §1
Data set [4] deals with T2, PXR (NR1I2); CYP3A4 gene expression (Homo sapiens, UniProt O75469).
T2 sequence (O75469 whole entry): T1 sequence (O75469 whole entry)
The data set is described as follows: Activation of human PXR expressed in human DPX2 cells assessed as induction of CYP3A4 gene expression at 10 uM measured after 24 hrs by luciferase reporter gene assay relative to control. It counts as cell-based. Conditions: DPX2 cells expressing human PXR, read-out: FC. Put shortly:
(§2)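 DPX2 cells stably carrying human PXR (NR1I2) and a luciferase reporter under two human CYP3A4 promoters. Cells were seeded, treated 24 h later with six compound concentrations in duplicate wells, then incubated 24 h more. Viable cells were counted by a fluorescent cytotoxicity read in the same wells, then luciferase (ONE-Glo) was read. Fold activation is relative to DMSO vehicle-treated cells.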

The target of data set [5] is T1, Nuclear receptor subfamily 1 group I member 2. The data set is described as follows: Activation of human PXR expressed in human DPX2 cells assessed as induction of CYP3A4 gene expression at 0.1 uM measured after 24 hrs by luciferase reporter gene assay relative to rifampicin. It counts as cell-based. Conditions: dpx2, 24 h. Summed up: as §1
Data set [6] concerns the target T2, PXR (NR1I2); CYP3A4 gene expression. In words: Activation of human PXR expressed in human DPX2 cells assessed as induction of CYP3A4 gene expression at 40 uM measured after 24 hrs by luciferase reporter gene assay relative to control. In kind it is cell-based. The note with it: DPX2 cells expressing human PXR, read-out: FC. Put shortly: as §2
In data set [7] the target is T1, Nuclear receptor subfamily 1 group I member 2. The data set is described as follows: Activation of human PXR expressed in human DPX2 cells assessed as induction of CYP3A4 gene expression at 4 uM measured after 24 hrs by luciferase reporter gene assay relative to rifampicin. It counts as cell-based. Conditions: dpx2, 24 h. Summed up:
as §1

Data set [8] has the same target. The data set is described as follows: Activation of human PXR expressed in human DPX2 cells assessed as induction of CYP3A4 gene expression at 1 uM measured after 24 hrs by luciferase reporter gene assay relative to rifampicin. In kind it is cell-based. Conditions: dpx2, 24 h. Summed up: as §1
The target in data set [9] is T2, PXR (NR1I2); CYP3A4 gene expression. In words: Activation of human PXR expressed in human DPX2 cells assessed as induction of CYP3A4 gene expression at 0.4 uM measured after 24 hrs by luciferase reporter gene assay relative to control. It counts as cell-based. The note with it: DPX2 cells expressing human PXR, read-out: FC. Summed up:
as §2

For data set [10] the target is unchanged. In words: Activation of human PXR expressed in human DPX2 cells assessed as induction of CYP3A4 gene expression at 1 uM measured after 24 hrs by luciferase reporter gene assay relative to control. It counts as cell-based. The note with it: DPX2 cells expressing human PXR, read-out: FC. Summed up: as §2
The target is the same in data set [11]. The data set is described as follows: Activation of human PXR expressed in human DPX2 cells assessed as induction of CYP3A4 gene expression at 0.1 uM measured after 24 hrs by luciferase reporter gene assay relative to control. In kind it is cell-based. The note with it: DPX2 cells expressing human PXR, read-out: FC. Put shortly:
as §2

The target is the same in data set [12]. The data set is described as follows: Activation of human PXR expressed in human DPX2 cells assessed as induction of CYP3A4 gene expression at 4 uM measured after 24 hrs by luciferase reporter gene assay relative to control. In kind it is cell-based. The note with it: DPX2 cells expressing human PXR, read-out: FC. Put shortly:
as §2

Beta-secretase 1, sequence (P56817 whole entry): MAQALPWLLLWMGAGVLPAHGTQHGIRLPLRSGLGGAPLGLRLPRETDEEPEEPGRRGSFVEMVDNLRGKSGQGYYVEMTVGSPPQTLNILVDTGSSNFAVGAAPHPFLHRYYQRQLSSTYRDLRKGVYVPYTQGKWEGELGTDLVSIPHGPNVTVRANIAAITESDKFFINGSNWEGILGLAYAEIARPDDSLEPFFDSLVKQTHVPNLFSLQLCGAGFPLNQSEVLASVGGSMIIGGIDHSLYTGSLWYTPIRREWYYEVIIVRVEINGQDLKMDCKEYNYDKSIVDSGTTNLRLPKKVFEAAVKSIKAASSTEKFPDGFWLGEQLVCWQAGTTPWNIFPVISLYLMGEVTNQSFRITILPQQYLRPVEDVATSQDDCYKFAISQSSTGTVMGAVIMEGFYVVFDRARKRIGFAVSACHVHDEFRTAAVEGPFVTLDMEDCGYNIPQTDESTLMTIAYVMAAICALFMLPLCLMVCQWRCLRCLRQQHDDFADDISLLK

For `CC[C@]1(C)CCC2=C1CC[C@H]1[C@H]2C[C@@H](Cl)C2=C[C@@H](O)[C@@H]3C[C@@]21C(=O)O3`, the IC50 at Beta-secretase 1 worked out at 82 µM.

As for `C/C=C1\CC[C@H]2[C@@H]3CC=C4[C@@H](O)[C@@H](O)[C@@H]5C[C@]4(C(=O)O5)[C@H]3CC[C@]12C`, the Activity in data set [1] came out at 6%; in data set [2], 4%; in data set [3], 28%; in data set [5], 3%; in data set [7] it was 2%; in [8], 2%. In [4], the fold induction at 24 h, 10 µM is 1.6. For the same molecule, the fold induction at 24 h, 40 µM in data set [6] worked out at 3.7. Moreover, the fold induction at 24 h, 0.4 µM in [9] is 1.4. In addition, the fold induction at 24 h, 1 µM in data set [10] was determined as 1.2. Besides, the fold induction at 24 h, 0.1 µM in data set [11] amounted to 1.3. For the same molecule, in data set [12], the fold induction at 24 h, 4 µM came to 1.2.
